Experimental data as given in publication PMC5484535 (Bioorganic & medicinal chemistry, 2016).

How the values were obtained:
SW156 = assay: Anti-proliferation in SW156 renal cell carcinoma cells; format: cell-based; conditions: read-out: Cellular IC50s Kidney SW156
PANC-1 = assay: Anti-proliferation in PANC-1 pancreatic cancer cells; format: cell-based; conditions: Homo sapiens, PANC-1, read-out: Cellular IC50s Pancreas PANC-1
URMC6 = assay: Anti-proliferation in URMC6 renal cell carcinoma cells; format: cell-based; conditions: read-out: Cellular IC50s Kidney URMC6
[1] = test system: synovial fibroblasts from an RA patient (RA2159); assay: Cytokine secretion by activated RA synovial fibroblasts; format: cell-based, human; conditions: TNFα, IL-1α or Poly(I:C) activation
Summary of the method: (§1)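 Primary human RA synovial fibroblasts (lot RA2159) were seeded at 1000 cells/well, grown ~24 h, then starved overnight and ~4 h in 0.1% BSA. Pooled supernatants (duplicates) were diluted 1:3 for 48-analyte Luminex measurement and iMLR modeling.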

H23 cells = assay: Anti-proliferation in H23 NSCLC cells; format: cell-based; conditions: 72 h, in words
Summary of the method: (§2)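 Cells seeded at 2000 cells/well and left 48 h before drug addition at varying doses. After 72 h incubation, viability was read by CellTiter-Glo luminescence. Growth-inhibition IC50 values were calculated from dose-response curves.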

TAK1 [2] = target: T1, TAK1 (Homo sapiens, UniProt O43318); assay: Competitive pulldown of TAK1 with biotinylated probe 27 in H358 and H23 cells; format: cell-based; conditions: 6 h, washout, lysate + 1 μM 27; for blocking of labeling of TAK1 by 27: 10 μM compound; for labeling of TAK1 by 27 after pre-treatment of cells: 1 μM compound; for effect on labeling of TAK1 by 27: 1 or 10 μM compound
T1 sequence (O43318 1-606): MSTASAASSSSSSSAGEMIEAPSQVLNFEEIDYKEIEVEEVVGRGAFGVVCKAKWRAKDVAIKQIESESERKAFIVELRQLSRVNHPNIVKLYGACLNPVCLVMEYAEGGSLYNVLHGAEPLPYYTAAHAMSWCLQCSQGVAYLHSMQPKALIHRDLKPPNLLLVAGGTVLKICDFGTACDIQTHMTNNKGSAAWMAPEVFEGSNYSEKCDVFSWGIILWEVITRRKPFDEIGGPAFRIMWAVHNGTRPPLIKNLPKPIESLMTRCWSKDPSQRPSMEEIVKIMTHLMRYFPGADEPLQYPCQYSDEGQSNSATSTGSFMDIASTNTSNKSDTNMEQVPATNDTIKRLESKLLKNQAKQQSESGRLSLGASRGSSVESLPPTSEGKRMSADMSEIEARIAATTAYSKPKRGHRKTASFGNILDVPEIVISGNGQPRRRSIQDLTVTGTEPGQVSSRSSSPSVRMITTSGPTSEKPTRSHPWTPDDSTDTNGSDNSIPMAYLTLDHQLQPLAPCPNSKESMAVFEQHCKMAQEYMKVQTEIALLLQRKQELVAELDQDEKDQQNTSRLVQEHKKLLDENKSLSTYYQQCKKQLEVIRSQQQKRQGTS
Summary of the method: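 H358 and H23 NSCLC cells (KRAS G12C) were exposed to test compound at 1 or 10 μM for 6 h. Drug medium was removed, and cells were rinsed twice with cold PBS and lysed in MPER buffer. Lysates were incubated overnight at 4 °C with 1 μM biotinylated probe and pulled down on streptavidin beads. Recovered TAK1 was detected by immunoblotting.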

[3] = test system: synovial fibroblasts from an RA patient (RA2159); assay: FGF-basic secretion by TNFα-activated RA synovial fibroblasts; format: cell-based, human; conditions: TNFα-activated SF
Summary of the method: as §1

KRAS^G12D Ba/F3 cells = assay: Anti-proliferation in KRAS^G12D Ba/F3 cells; format: cell-based; conditions: 2 vs 8, 25 vs 26
H358 cells = assay: Anti-proliferation in H358 NSCLC cells; format: cell-based; conditions: 72 h, in words
Summary of the method: as §2

panel of 456 kinases = assay: KinomeScan ATP-site competition binding panel; conditions: 1 and 10 μM
[4] = test system: synovial fibroblasts from an RA patient (RA2159); conditions: TNFα but not IL-1α or Poly(I:C) ref 24; cited from earlier work
MAP2K6 = target: T2, MAP2K6 (Homo sapiens, UniProt P52564); assay: KiNativ live-cell profiling in SK-CO-1 cells; format: binding; conditions: read-out: Inhibition (%) MAP2K6
T2 sequence (P52564 1-334): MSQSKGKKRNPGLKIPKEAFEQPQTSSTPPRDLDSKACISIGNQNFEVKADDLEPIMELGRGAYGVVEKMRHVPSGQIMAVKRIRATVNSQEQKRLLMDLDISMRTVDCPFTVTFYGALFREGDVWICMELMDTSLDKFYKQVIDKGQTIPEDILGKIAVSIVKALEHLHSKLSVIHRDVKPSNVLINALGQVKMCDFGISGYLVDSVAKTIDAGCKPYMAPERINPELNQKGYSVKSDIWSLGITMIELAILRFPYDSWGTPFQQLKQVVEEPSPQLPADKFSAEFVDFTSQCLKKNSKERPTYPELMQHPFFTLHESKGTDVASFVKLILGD

ZAP70 = target: T3, ZAP70 (Homo sapiens, UniProt P43403); assay: KiNativ live-cell profiling in SK-CO-1 cells; format: binding; conditions: read-out: Inhibition (%) ZAP70
T3 sequence (P43403 1-619): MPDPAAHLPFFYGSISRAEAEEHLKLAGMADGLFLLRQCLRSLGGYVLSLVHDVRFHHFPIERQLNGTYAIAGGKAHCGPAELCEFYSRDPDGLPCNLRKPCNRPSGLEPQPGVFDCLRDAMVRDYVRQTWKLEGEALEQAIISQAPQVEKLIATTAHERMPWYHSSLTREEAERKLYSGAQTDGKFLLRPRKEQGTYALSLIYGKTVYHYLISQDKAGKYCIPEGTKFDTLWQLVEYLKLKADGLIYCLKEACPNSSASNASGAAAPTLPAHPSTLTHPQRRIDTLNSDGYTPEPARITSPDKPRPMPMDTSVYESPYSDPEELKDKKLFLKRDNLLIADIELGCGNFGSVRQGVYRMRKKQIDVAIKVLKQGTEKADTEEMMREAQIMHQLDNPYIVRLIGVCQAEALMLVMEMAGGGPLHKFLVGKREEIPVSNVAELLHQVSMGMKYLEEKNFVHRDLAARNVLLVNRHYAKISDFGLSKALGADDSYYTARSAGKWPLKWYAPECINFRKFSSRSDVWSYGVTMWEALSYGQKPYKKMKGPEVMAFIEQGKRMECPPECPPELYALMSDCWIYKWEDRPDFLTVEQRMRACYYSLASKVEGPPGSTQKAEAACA

[5] = test system: SW620, SK-CO-1, PANC-1, AsPc-1, SW156, URMC6; assay: Anti-proliferation across six colon, pancreas and kidney cancer lines; format: cell-based; conditions: read-out: IC50 values against all lines except PANC-1
MAP2K5 = target: T4, MAP2K5 (Homo sapiens, UniProt Q13163); assay: KiNativ live-cell profiling in SK-CO-1 cells; format: binding; conditions: read-out: Inhibition (%) MAP2K5
T4 sequence (Q13163 1-448): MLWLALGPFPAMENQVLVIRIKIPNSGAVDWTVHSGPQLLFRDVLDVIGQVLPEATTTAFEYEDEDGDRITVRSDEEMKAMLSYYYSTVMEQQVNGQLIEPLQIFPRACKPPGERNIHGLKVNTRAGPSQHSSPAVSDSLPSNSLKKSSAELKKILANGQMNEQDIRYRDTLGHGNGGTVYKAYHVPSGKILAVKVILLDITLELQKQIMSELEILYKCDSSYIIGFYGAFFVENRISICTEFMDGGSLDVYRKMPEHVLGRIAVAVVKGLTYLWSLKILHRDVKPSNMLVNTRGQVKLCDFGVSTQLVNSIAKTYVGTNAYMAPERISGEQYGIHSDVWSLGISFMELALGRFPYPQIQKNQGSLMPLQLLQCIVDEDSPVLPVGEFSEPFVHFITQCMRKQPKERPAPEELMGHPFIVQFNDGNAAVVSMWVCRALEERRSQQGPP

ARAF = target: T5, ARAF (Homo sapiens, UniProt P10398); assay: KiNativ live-cell profiling in SK-CO-1 cells; format: binding; conditions: read-out: Inhibition (%) ARAF
T5 sequence (P10398 1-606): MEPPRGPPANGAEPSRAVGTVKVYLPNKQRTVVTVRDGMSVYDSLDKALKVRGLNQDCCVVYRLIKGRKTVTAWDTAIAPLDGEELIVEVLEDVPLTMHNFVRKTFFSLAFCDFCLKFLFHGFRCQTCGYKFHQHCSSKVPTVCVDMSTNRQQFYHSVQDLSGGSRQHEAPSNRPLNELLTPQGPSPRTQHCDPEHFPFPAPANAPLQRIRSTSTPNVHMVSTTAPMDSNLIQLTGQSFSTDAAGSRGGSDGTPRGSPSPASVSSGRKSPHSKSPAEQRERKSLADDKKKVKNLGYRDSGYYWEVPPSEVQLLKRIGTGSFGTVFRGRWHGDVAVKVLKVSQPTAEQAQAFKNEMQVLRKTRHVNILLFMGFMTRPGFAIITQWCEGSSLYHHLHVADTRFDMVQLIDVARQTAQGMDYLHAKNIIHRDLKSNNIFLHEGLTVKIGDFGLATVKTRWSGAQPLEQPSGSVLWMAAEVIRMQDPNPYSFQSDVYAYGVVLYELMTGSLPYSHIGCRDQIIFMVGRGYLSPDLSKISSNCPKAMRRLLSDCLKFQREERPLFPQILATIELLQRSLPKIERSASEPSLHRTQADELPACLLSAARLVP

TAK1 [6] = target: T1, TAK1; assay: KiNativ live-cell profiling in SK-CO-1 cells; format: binding; conditions: 1 μM

Cn1cnc2c(F)c(Nc3ccc(Br)cc3Cl)c(C(=O)NOCCO)cc21 [AZD]
IC50 (SW156): > 100 µM
IC50 (PANC-1): > 100 µM
IC50 (URMC6): > 100 µM

CC(C)Nc1cc(-c2c[nH]c(C(=O)N[C@H](CO)c3cccc(Cl)c3)c2)c(Cl)cn1 [BVD]
IC50 (PANC-1): > 100 µM
IC50 (URMC6): > 100 µM

C=CC(=O)Nc1ccccc1Oc1nc(Nc2ccc(N3CCN(C)CC3)cc2)ncc1Cl [Compound 2]
normalization of induced cytokine secretion ([1]; 3 μM): normalized cytokine secretion
anti-proliferative effect, H23 (H23 cells): potent against both lines at very low concentrations
blocking of labeling of TAK1 by 27 (TAK1 [2]): only partially blocked labeling of TAK1
potentiation of FGF-basic secretion induced by TNFα [3]: potentiated FGF-basic secretion
fold more potent than non-covalent counterpart against KRAS^G12D Ba/F3 cells (KRAS^G12D Ba/F3 cells): approximately 6 fold
anti-proliferative effect, H358 (H358 cells): potent against both lines at very low concentrations

COc1cc(O)c2c(c1)/C=C/C[C@H](O)[C@H](O)C(=O)/C=C\C[C@H](C)OC2=O [Compound 5Z7, 5Z-7-oxozeaenol, reference compound]
normalization of induced cytokine secretion ([1]; 0.6 μM): fully normalizing induced cytokine secretion
labeling of TAK1 by 27 after pre-treatment of cells (TAK1 [2]): did not label TAK1
KinomeScan inhibition score (panel of 456 kinases): strong inhibition score against many kinases other than TAK1
secretion of FGF-basic in SF activated by TNFα [4]: elevated secretion of fibroblast growth factor-basic

C=CC(=O)Nc1ccccc1Nc1nc(Nc2ccc(N3CCN(C)CC3)cc2)ncc1Cl [Compound 5]
normalization of induced cytokine secretion ([1]; 0.6 μM): fully normalizing induced cytokine secretion
anti-proliferative effect, H23 (H23 cells): potent against both lines at very low concentrations
labeling of TAK1 by 27 after pre-treatment of cells (TAK1 [2]): did not label TAK1
inhibition at 1 µM (MAP2K6): -43.1%
inhibition at 1 µM (ZAP70): -26.6%
potentiation of FGF-basic secretion induced by TNFα [3]: potentiated FGF-basic secretion
anti-proliferative effect, H358 (H358 cells): potent against both lines at very low concentrations
IC50 [5]: 0.029 to 0.083 µM

CCC(=O)Nc1ccccc1Oc1nc(Nc2ccc(N3CCN(C)CC3)cc2)ncc1Cl [Compound 8]
normalization of induced cytokine secretion ([1]; 3 μM): virtually inactive
effect on labeling of TAK1 by 27 (TAK1 [2]): did not have a measurable effect

CCC(=O)Nc1ccccc1Nc1nc(Nc2ccc(N3CCN(C)CC3)cc2)ncc1Cl [Compound 9]
effect on labeling of TAK1 by 27 (TAK1 [2]): did not have a measurable effect

CN1CCN(c2ccc(Nc3ncc(Cl)c(Nc4ccccc4NC(=O)CCl)n3)cc2)CC1 [Compound 10]
anti-proliferative effect, H23 (H23 cells): potent against both lines at very low concentrations
blocking of labeling of TAK1 by 27 (TAK1 [2]): only partially blocked labeling of TAK1
anti-proliferative effect, H358 (H358 cells): potent against both lines at very low concentrations

C=CC(=O)Oc1ccccc1Nc1nc(Nc2cccc(N3CCOCC3)c2)ncc1Cl [Compound 20]
blocking of labeling of TAK1 by 27 (TAK1 [2]): only partially blocked labeling of TAK1

C=CC(=O)Nc1ccccc1Oc1nc(Nc2cnn(C(F)F)c2)ncc1Cl [Compound 23]
blocking of labeling of TAK1 by 27 (TAK1 [2]): only partially blocked labeling of TAK1

C=CC(=O)Nc1ccccc1Oc1nc(Nc2cnn(CCOC)c2)ncc1Cl [Compound 25]
inhibition at 1 µM (MAP2K5): -59.6%
normalization of induced cytokine secretion ([1]; 3 μM): normalized cytokine secretion
inhibition at 1 µM (ARAF): -15.8%
blocking of labeling of TAK1 by 27 (TAK1 [2]): only partially blocked labeling of TAK1
inhibition at 1 µM (MAP2K6): -21.6%
binding to TAK1 in KiNativ assay (TAK1 [6]): could not detect binding to TAK1

CCC(=O)Nc1ccccc1Oc1nc(Nc2cnn(CCOC)c2)ncc1Cl [Compound 26]
IC50 (SW156): > 100 µM
normalization of induced cytokine secretion ([1]; 3 μM): virtually inactive
effect on labeling of TAK1 by 27 (TAK1 [2]): did not have a measurable effect
IC50 (PANC-1): > 100 µM

CCN1CCN(Cc2ccc(NC(=O)c3ccc(C)c(Oc4ccnc5[nH]ccc45)c3)cc2C(F)(F)F)CC1 [NG25, reference compound]
normalization of induced cytokine secretion ([1]; 3 μM): normalized cytokine secretion
anti-proliferative effect, H23 (H23 cells): insufficient to block proliferation at concentrations lower than 5 μM
effect on labeling of TAK1 by 27 (TAK1 [2]): inhibited TAK1 in an irreversible manner
anti-proliferative effect, H358 (H358 cells): insufficient to block proliferation at concentrations lower than 5 μM
